From ChEMBL document CHEMBL1151458, “Comparative analysis of the bactericidal activities of amphibian peptide analogues against multidrug-resistant nosocomial bacterial strains” (2008)
Activity calls are given as the source filed them. No cut-off for these calls is given here.

Columns and labels:
Pseudomonas aeruginosa [1] = assay: Bactericidal activity against Pseudomonas aeruginosa isolate 2 with AMP-CFZ-CIP-CTX-CXM-GEN-LVX-IPM-MEM-SXT-TET resistance phenotype assessed as concentration required for >= 3 log10 CFU/ml reduction in viable bacteria in sodium phosphate buffer at pH 7.4 after 1.5 hrs by liquid microdilution assay; type: functional
How it was run: (§1)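 Clinical multidrug-resistant isolates grown to mid-log in tryptone soy broth and stored frozen. Exponential cells resuspended in 10 mM sodium phosphate buffer, pH 7.4, at 1 × 10^7 CFU/ml; 10 μl incubated with graded peptide concentrations in 100 μl at 37°C for 1.5 h. Plated on tryptone soy agar, CFU read after 24 h at 37°C. Peptide stocks in 20% ethanol.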

Pseudomonas aeruginosa [2] = assay: Bactericidal activity against Pseudomonas aeruginosa isolate 3 with AMP-CFZ-CTX-CIP-GEN-IPM-LVX-SXT-TET-TOB resistance phenotype assessed as concentration required for >= 3 log10 CFU/ml reduction in viable bacteria in sodium phosphate buffer at pH 7.4 after 1.5 hrs by liquid microdilution assay; type: functional; how it was run: as §1
Enterococcus faecium [3] = assay: Bactericidal activity against Enterococcus faecium isolate 3 with AMP-CIP-CTX-ERY-GEN-LVX-SXT-TEC-VAN resistance phenotype assessed as concentration required for >= 3 log10 CFU/ml reduction in viable bacteria in 20% heat-inactivated human serum after 1.5 hrs by liquid microdilution assay; type: functional
How it was run: (§2)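 The buffer microdilution kill assay (1 × 10^7 CFU/ml mid-log cells, 10 μl in 100 μl, 37°C, 1.5 h, CFU on tryptone soy agar after 24 h) with serum added to 20% or 40% final. Serum was pooled from five healthy donors, clotted at room temperature, spun at 300 × g and heat-inactivated at 56°C for 30 min.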

Staphylococcus aureus [4] = assay: Bactericidal activity against Staphylococcus aureus isolate 1 with AMC-AMP-CIP-ERY-GEN-OXA-RIF resistance phenotype assessed as concentration required for >= 3 log10 CFU/ml reduction in viable bacteria in 20% heat-inactivated human serum after 1.5 hrs by liquid microdilution assay; type: functional; how it was run: as §2
[5] = test system: Stenotrophomonas maltophilia; assay: Bactericidal activity against Stenotrophomonas maltophilia isolate 2 with AMK-CIP-CTX-IPM-MEM-SAM-TZP resistance phenotype assessed as concentration required for >= 3 log10 CFU/ml reduction in viable bacteria in 20% heat-inactivated human serum after 1.5 hrs by liquid microdilution assay; type: functional; how it was run: as §2
Acinetobacter baumannii [6] = assay: Bactericidal activity against Acinetobacter baumannii isolate 3 with AMP-AMC-CFZ-CIP-IPM-SXT-TET-TOB resistance phenotype assessed as concentration required for >= 3 log10 CFU/ml reduction in viable bacteria in 20% heat-inactivated human serum after 1.5 hrs by liquid microdilution assay; type: functional; how it was run: as §2
Pseudomonas aeruginosa [7] = assay: Bactericidal activity against Pseudomonas aeruginosa isolate 1 with AMP-CFZ-CIP-CTX-CXM-GEN-LVX-SXT-TET resistance phenotype assessed as concentration required for >= 3 log10 CFU/ml reduction in viable bacteria in 20% heat-inactivated human serum after 1.5 hrs by liquid microdilution assay; type: functional; how it was run: as §2
Staphylococcus aureus [8] = assay: Antimicrobial activity against Staphylococcus aureus isolate 1 with AMC-AMP-CIP-ERY-GEN-OXA-RIF resistance phenotype at twofold the bactericidal concentration within 30 mins; type: functional, organism-based
How it was run: (§3)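 Time-kill in 10 mM sodium phosphate buffer, pH 7.4: 1 × 10^7 CFU/ml mid-log clinical isolate (10 μl) exposed at 37°C to peptide at the 1.5-h bactericidal concentration or twofold that, in 100 μl. Samples taken from 2 min onward, plated on tryptone soy agar, CFU counted after 24 h at 37°C. Killing taken as ≥3 log10 CFU/ml drop.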

[9] = test system: Stenotrophomonas maltophilia; assay: Antimicrobial activity against Stenotrophomonas maltophilia isolate 2 with AMK-CIP-CTX-IPM-MEM-SAM-TZP resistance phenotype assessed as assessed as time to kill at twofold bactericidal concentration; type: functional; how it was run: as §3
Acinetobacter baumannii [10] = assay: Antimicrobial activity against Acinetobacter baumannii isolate 3 with AMP-AMC-CFZ-CIP-IPM-SXT-TET-TOB resistance phenotype assessed as time to kill at bactericidal concentration; type: functional; how it was run: as §3
Pseudomonas aeruginosa [11] = assay: Antimicrobial activity against Pseudomonas aeruginosa isolate 1 with AMP-CFZ-CIP-CTX-CXM-GEN-LVX-SXT-TET resistance phenotype at bactericidal concentration after 30 mins by time kill assay; type: functional, organism-based; how it was run: as §3
Pseudomonas aeruginosa [12] = assay: Antimicrobial activity against Pseudomonas aeruginosa isolate 1 with AMP-CFZ-CIP-CTX-CXM-GEN-LVX-SXT-TET resistance phenotype at twofold bactericidal concentration after 10 to 30 mins by time kill assay; type: functional, organism-based; how it was run: as §3
Enterococcus faecium [13] = assay: Antimicrobial activity against Enterococcus faecium isolate 3 with AMP-CIP-CTX-ERY-GEN-LVX-SXT-TEC-VAN resistance phenotype assessed as time to kill at bactericidal concentration; type: functional; how it was run: as §3
Enterococcus faecium [14] = assay: Antimicrobial activity against Enterococcus faecium isolate 3 with AMP-CIP-CTX-ERY-GEN-LVX-SXT-TEC-VAN resistance phenotype assessed as time to kill at twofold the bactericidal concentration; type: functional, organism-based; how it was run: as §3
Enterococcus faecium [15] = assay: (§4) Bactericidal activity against Enterococcus faecium isolate 3 with AMP-CIP-CTX-ERY-GEN-LVX-SXT-TEC-VAN resistance phenotype assessed as concentration required for >= 3 log10 CFU/ml reduction in viable bacteria in sodium phosphate buffer at pH 7.4 after 1.5 hrs by liquid microdilution assay; type: functional; how it was run: as §1
Enterococcus faecium [16] = assay: Bactericidal activity against Enterococcus faecium isolate 5 with AMP-AMC-CIP-CLI-ERY-GEN-KAN-LVX-SXT-TEC-VAN resistance phenotype assessed as concentration required for >= 3 log10 CFU/ml reduction in viable bacteria in sodium phosphate buffer at pH 7.4 after 1.5 hrs by liquid microdilution assay; type: functional; how it was run: as §1
Enterococcus faecium [17] = assay: as §4, with “isolate 6” for “isolate 3”, “with AMP-AMC-CLI-CRO-CTX-CIP-ERY-GEN-KAN-LVX-SXT-VAN” for “with AMP-CIP-CTX-ERY-GEN-LVX-SXT-TEC-VAN”; type: functional; how it was run: as §1
Staphylococcus aureus [18] = assay: Bactericidal activity against Staphylococcus aureus isolate 1 with AMC-AMP-CIP-ERY-GEN-OXA-RIF resistance phenotype assessed as concentration required for >= 3 log10 CFU/ml reduction in viable bacteria in sodium phosphate buffer at pH 7.4 after 1.5 hrs by liquid microdilution assay; type: functional; how it was run: as §1
Staphylococcus aureus [19] = assay: Bactericidal activity against Staphylococcus aureus isolate 2 with AMC-AMP-CIP-ERY-GEN-LVX-OXA-RIF-TET resistance phenotype assessed as concentration required for >= 3 log10 CFU/ml reduction in viable bacteria in sodium phosphate buffer at pH 7.4 after 1.5 hrs by liquid microdilution assay; type: functional; how it was run: as §1
Staphylococcus aureus [20] = assay: Bactericidal activity against Staphylococcus aureus isolate 3 with AMC-AMP-CIP-ERY-GEN-LVX-OXA resistance phenotype assessed as concentration required for >= 3 log10 CFU/ml reduction in viable bacteria in sodium phosphate buffer at pH 7.4 after 1.5 hrs by liquid microdilution assay; type: functional; how it was run: as §1
[21] = test system: Stenotrophomonas maltophilia; assay: Bactericidal activity against Stenotrophomonas maltophilia isolate 1 with AMK-CIP-CTX-IPM-MEM-SAM-TZP resistance phenotype assessed as concentration required for >= 3 log10 CFU/ml reduction in viable bacteria in sodium phosphate buffer at pH 7.4 after 1.5 hrs by liquid microdilution assay; type: functional; how it was run: as §1
[22] = test system: Stenotrophomonas maltophilia; assay: Bactericidal activity against Stenotrophomonas maltophilia isolate 2 with AMK-CIP-CTX-IPM-MEM-SAM-TZP resistance phenotype assessed as concentration required for >= 3 log10 CFU/ml reduction in viable bacteria in sodium phosphate buffer at pH 7.4 after 1.5 hrs by liquid microdilution assay; type: functional; how it was run: as §1
[23] = test system: Stenotrophomonas maltophilia; assay: Bactericidal activity against Stenotrophomonas maltophilia isolate 4 with AMK-CAZ-CIP-FEP-IPM-SAM-TZP resistance phenotype assessed as concentration required for >= 3 log10 CFU/ml reduction in viable bacteria in sodium phosphate buffer at pH 7.4 after 1.5 hrs by liquid microdilution assay; type: functional; how it was run: as §1
Acinetobacter baumannii [24] = assay: Bactericidal activity against Acinetobacter baumannii isolate 1 with AMP-AMC-CFZ-CIP-IPM-LVX-PIP-SXT-TET resistance phenotype assessed as concentration required for >= 3 log10 CFU/ml reduction in viable bacteria in sodium phosphate buffer at pH 7.4 after 1.5 hrs by liquid microdilution assay; type: functional; how it was run: as §1
Acinetobacter baumannii [25] = assay: Bactericidal activity against Acinetobacter baumannii isolate 2 with AMP-CFZ-CIP-LVX-PIP-SXT resistance phenotype assessed as concentration required for >= 3 log10 CFU/ml reduction in viable bacteria in sodium phosphate buffer at pH 7.4 after 1.5 hrs by liquid microdilution assay; type: functional; how it was run: as §1
Acinetobacter baumannii [26] = assay: Bactericidal activity against Acinetobacter baumannii isolate 3 with AMP-AMC-CFZ-CIP-IPM-SXT-TET-TOB resistance phenotype assessed as concentration required for >= 3 log10 CFU/ml reduction in viable bacteria in sodium phosphate buffer at pH 7.4 after 1.5 hrs by liquid microdilution assay; type: functional; how it was run: as §1
Pseudomonas aeruginosa [27] = assay: Bactericidal activity against Pseudomonas aeruginosa isolate 1 with AMP-CFZ-CIP-CTX-CXM-GEN-LVX-SXT-TET resistance phenotype assessed as concentration required for >= 3 log10 CFU/ml reduction in viable bacteria in sodium phosphate buffer at pH 7.4 after 1.5 hrs by liquid microdilution assay; type: functional; how it was run: as §1

Substance	Activity (Pseudomonas aeruginosa [1]) [µM]	Activity (Pseudomonas aeruginosa [2]) [µM]	Activity (Enterococcus faecium [3]) [µM]	Activity (Staphylococcus aureus [4]) [µM]	Activity [5] [µM]	Activity (Acinetobacter baumannii [6]) [µM]	Activity (Pseudomonas aeruginosa [7]) [µM]	Activity (Staphylococcus aureus [8])	Time [9] [min]	Time (Acinetobacter baumannii [10])	Activity (Pseudomonas aeruginosa [11])	Activity (Pseudomonas aeruginosa [12])	Time (Enterococcus faecium [13]) [min]	Activity (Enterococcus faecium [14])	Activity (Enterococcus faecium [15]) [µM]	Activity (Enterococcus faecium [16]) [µM]	Activity (Enterococcus faecium [17]) [µM]	Activity (Staphylococcus aureus [18]) [µM]	Activity (Staphylococcus aureus [19]) [µM]	Activity (Staphylococcus aureus [20]) [µM]	further results
H-LLPIVGNLLKSLL-NH2	48	48	48	96	192	192	192	Active	2	>=30 min	inactive	Active	5	inactive	12	12	12	48	48	12	Activity [21]: 24 µM; Activity [22]: 3 µM; Activity [23]: 48 µM; Activity (Acinetobacter baumannii [24]): 24 µM; Activity (Acinetobacter baumannii [25]): 6 µM; Activity (Acinetobacter baumannii [26]): 6 µM; Activity (Pseudomonas aeruginosa [27]): 48 µM
H-FFPVIGRILNGIL-NH2 [TEMPORIN G]	48	48	48	96	>192	>193	>194	Active	2	>=30 min	inactive	Active	5	inactive	6	6	6	24	12	12	Activity [21]: 12 µM; Activity [22]: 3 µM; Activity [23]: >96 µM; Activity (Acinetobacter baumannii [24]): 12 µM; Activity (Acinetobacter baumannii [25]): 6 µM; Activity (Acinetobacter baumannii [26]): 6 µM; Activity (Pseudomonas aeruginosa [27]): 48 µM
